Our source for the inhibition, IC50 and Stability values is ChEMBL document CHEMBL1806497, “Design, synthesis and evaluation of N-benzoylindazole derivatives and analogues as inhibitors of human neutrophil elastase” (Bioorg Med Chem, 2011).

As usually defined, the inhibition is the drop in the measured response relative to a control, in per cent. The IC50 is the point on the concentration scale where inhibition reaches its midpoint.

Active and inactive are the calls of the source. The rule behind the calls is not given here.

Data set [1] deals with T1, Neutrophil elastase (Homo sapiens) (UniProt P08246).
T1 sequence (whole entry): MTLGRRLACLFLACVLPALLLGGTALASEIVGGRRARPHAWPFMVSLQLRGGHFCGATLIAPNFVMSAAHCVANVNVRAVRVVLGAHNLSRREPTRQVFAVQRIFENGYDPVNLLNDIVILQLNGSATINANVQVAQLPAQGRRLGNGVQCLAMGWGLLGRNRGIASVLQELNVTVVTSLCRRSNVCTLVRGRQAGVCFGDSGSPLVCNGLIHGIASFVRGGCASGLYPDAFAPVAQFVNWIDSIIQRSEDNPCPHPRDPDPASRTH
The data set can be described thus: Inhibition of human neutrophil elastase using N-methylsuccinyl-Ala-Ala-Pro-Val-7-amino-4-methyl-coumarin as substrate at < 55 uM measured every 30 secs for 10 mins by fluorescence microplate reader. The procedure, abridged:
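20 mU/mL HNE in 200 mM Tris–HCl pH 7.5, 0.01% BSA, 0.05% Tween-20, 1% DMSO final, added to compound dilutions. Reaction started with 25 µM substrate, read every 30 s for 10 min at 25 °C (ex 355/em 460 nm). IC50 from % inhibition vs log concentration, at least six points; mean of ≥3 independent experiments.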

The target in data set [2] is Urokinase-type plasminogen activator (Homo sapiens, UniProt P00749). In words: Inhibition of human urine urokinase using benzyloxycarbonyl-Gly-Gly-Arg-7-amino-4-methylcoumarin as substrate by spectrophotometric analysis. Put shortly: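 30 U/mL urokinase in 0.1 M Tris–HCl pH 8.0 with 30 µM substrate, 25 °C. Fluorescence read at ex 355/em 460 nm. IC50 from % inhibition vs log concentration, at least six points; mean of ≥3 experiments.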

Data set [3] addresses T1, Neutrophil elastase (Homo sapiens). The data set can be described thus: Inhibition of human neutrophil elastase assessed as cleavage of substrate N-methylsuccinyl-Ala-Ala-Pro-Val-7-amino-4-methyl-coumarin at 600 nM after 10 hrs by fluorescence microplate reader. Put shortly:
(§1)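 HNE incubated with compound at 600 nM; substrate cleavage followed fluorimetrically for the first 180 min and out to 10 h, with a vehicle control. More fluorogenic substrate added after the 10 h incubation to test residual enzyme activity.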

Data set [4] has the same target. In words: Inhibition of human neutrophil elastase assessed as cleavage of substrate N-methylsuccinyl-Ala-Ala-Pro-Val-7-amino-4-methyl-coumarin at 600 nM measured upto 120 mins by fluorescence microplate reader.
Data set [5] can be described thus: Inhibition of human pancreatic chymotrypsin using Suc-Ala-Ala-Pro-Phe-7-amino-4-methylcoumarin as substrate by spectrophotometric analysis. The procedure, abridged:
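30 nM chymotrypsin in 0.05 M Tris–HCl pH 8.0 with 100 µM substrate, 25 °C. Fluorescence read at ex 355/em 460 nm. IC50 from % inhibition vs log concentration, at least six points; mean of ≥3 experiments.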

Data set [6] addresses T2, Neutrophil elastase (Homo sapiens, UniProt P08246).
T2 sequence (P08246 whole entry): T1 sequence (whole entry)
The data set can be described thus: Inhibition of human neutrophil elastase using N-methylsuccinyl-Ala-Ala-Pro-Val-7-amino-4-methyl-coumarin as substrate measured every 30 secs for 10 mins by fluorescence microplate reader.

The target in data set [7] is T1, Neutrophil elastase (Homo sapiens). The data set can be described thus: Inhibition of human neutrophil elastase assessed as cleavage of substrate N-methylsuccinyl-Ala-Ala-Pro-Val-7-amino-4-methyl-coumarin at 600 nM after 5 hrs by fluorescence microplate reader. The procedure, abridged:
as §1

Data set [8] concerns the target Prothrombin (Homo sapiens, UniProt P00734). In words: Inhibition of human plasma thrombin benzoyl-Phe-Val-Arg-7-amino-4-methylcoumarin as substrate by spectrophotometric analysis. The procedure, abridged:
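Fluorescence read at ex 355/em 460 nm. IC50 from % inhibition vs log concentration, at least six points; mean of ≥3 experiments.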

Data set [9] deals with T1, Neutrophil elastase (Homo sapiens). The data set can be described thus: Competitive inhibition of human neutrophil elastase assessed as hydrolysis of fluorogenic substrate N-methylsuccinyl-Ala-Ala-Pro-Val-7-amino-4-methyl-coumarin by Lineweaver-Burk plot analysis. The procedure, abridged:
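HNE kinetics with inhibitor at 0 and 40 nM over varied substrate concentrations; double-reciprocal Lineweaver–Burk plot, representative of three independent experiments.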

A short description of data set [10]: Stability of the compound in aqueous buffer pH 7.3 assessed as hydrolysis of the compound after 10 hrs by spectrophotometric analysis. The class given is physicochemical. To be noted: pH 7.3, 10 h. Put shortly: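 Compound at 20 µM in 0.05 M phosphate buffer pH 7.3, 25 °C. Absorbance spectra (230–330 nm) scanned repeatedly over time to follow spontaneous hydrolysis; scans representative of two independent experiments.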

In data set [11] the target is T1, Neutrophil elastase (Homo sapiens). In words: Inhibition of human neutrophil elastase assessed as cleavage of substrate N-methylsuccinyl-Ala-Ala-Pro-Val-7-amino-4-methyl-coumarin at 600 nM measured upto 90 mins by fluorescence microplate reader. The procedure, abridged: as §1

With `O=C(Nc1ccccc1)c1nn(Cc2ccc(Cl)cc2)c2ccccc12`, the inhibition result in data set [1] was “inactive”.

For `CCOC(=O)c1nn(C(=O)c2ccccc2Cl)c2ccccc12`, the inhibition result in data set [1] was “inactive”.

Take `CCOC(=O)c1nn(C(=O)c2cccc([N+](=O)[O-])c2)c2ccccc12`: the inhibition result in data set [1] is “inactive”.

As to `O=C(Nc1ccccc1)c1nn(C(=O)c2ccccc2Cl)c2ccccc12`, in data set [1], the inhibition entry is “inactive”.

As to `CCOC(=O)c1nn(C(=O)C2CCCCC2)c2ccccc12`, the inhibition result in [1] was “inactive”.

Regarding `O=C(Nc1ccccc1)c1nn(C(=O)c2ccncc2)c2ccccc12`, the inhibition entry in data set [1] was “inactive”.

As for `O=C(Nc1ccccc1)c1nn(C(=O)c2ccc([N+](=O)[O-])cc2)c2ccccc12`, the inhibition entry in data set [1] was “inactive”.

For `CCOC(=O)c1nn(C(=O)Nc2cccc(OC)c2)c2ccccc12`, the inhibition entry in data set [1] was “inactive”.

With `CCOC(=O)c1nn(C(=O)Nc2ccc(Cl)cc2)c2ccccc12`, the inhibition result in data set [1] was “inactive”.

Take `COC(=O)c1nn(C(=O)c2ccsc2)c2ccccc12`: the IC50 in data set [2] was found to be 12 µM; in data set [5] it was 0.26 µM; in [6], 0.31 µM. In [3], the inhibition entry was “inactive”. Moreover, the inhibition entry in data set [4] was “Active”. Also, the inhibition in data set [7] came to 50%.

Consider `COC(=O)c1nn(C(=O)c2cccc(C)c2)c2ccccc12`, for which the IC50 in [2] amounted to 0.87 µM; in [8], 5.1 µM; in data set [5], 0.03 µM; in [6] it was 0.13 µM. In [3], the inhibition result is “inactive”. Moreover, the inhibition result in data set [4] and in [9] was “Active” each time.

Regarding `CCOC(=O)c1nn(C(=O)c2cc(OC)c(OC)c(OC)c2)c2ccccc12`, in data set [1], the inhibition entry is “inactive”.

As to `CCOC(=O)c1nn(C(=O)c2cccc3ccccc23)c2ccccc12`, in [1], the inhibition entry was “inactive”.

With `CC(C)OC(=O)c1nn(C(=O)c2ccccc2)c2ccccc12`, the IC50 worked out at 6.3 µM in [2], 7.8 µM in data set [8], 0.047 µM in [5] and 0.24 µM in data set [6]. Also, the inhibition entry in data set [3] is “inactive”. Moreover, the inhibition entry in data set [4] is “Active”. Further, the inhibition in data set [7] worked out at 50%.

`CCOC(=O)c1nn(C(=O)c2cccc(C(F)(F)F)c2)c2ccccc12`: in data set [1], the inhibition entry was “inactive”.

For the compound `CCOC(=O)c1nn(CC(=O)c2ccccc2)c2ccccc12`, the inhibition entry in data set [1] was “inactive”.

`CCOC(=O)c1nn(C(=O)c2ccc([N+](=O)[O-])cc2)c2ccccc12`: in data set [1], the inhibition result is “inactive”.

Take `COC(=O)c1nn(C(=O)c2ccccc2)c2ccccc12`: the IC50 came out at 1.2 µM in [2], 14 µM in data set [8], 0.081 µM in data set [5] and 0.089 µM in [6]. In data set [3], the inhibition result is “inactive”. In addition, the inhibition result in [4] and in [9] was “Active” in each case. The inhibition in [7] stood at 50%. Also, the Stability entry in data set [10] is “Unstable”.

Regarding `O=C(Nc1ccccc1)c1nn(S(=O)(=O)c2ccc(Cl)cc2)c2ccccc12`, the inhibition entry in [1] was “inactive”.

Consider `Cc1ccc(S(=O)(=O)n2nc(C(=O)Nc3ccccc3)c3ccccc32)cc1`, for which, in [1], the inhibition result was “inactive”.

As to `O=C(Nc1ccccc1)c1nn(-c2ccc(Cl)cc2)c2ccccc12`, the inhibition entry in [1] was “inactive”.

Take `CCOC(=O)c1nn(C(=O)c2ccncc2)c2ccccc12`: in data set [1], the inhibition result was “inactive”.

Take `CCCC(=O)n1nc(C(=O)OCC)c2ccccc21`: the IC50 was determined as 14 µM in data set [2], 5.2 µM in [8], 0.43 µM in [5] and 0.18 µM in data set [6]. Also, the inhibition result in data set [3] and in data set [7] was “inactive” in each case. The inhibition entry in data set [11] was “Active”.

For the compound `COc1cccc(C(=O)n2nc(C)c3ccccc32)c1`, the inhibition entry in data set [1] was “inactive”.

As for `O=C(OCC(F)(F)F)c1nn(C(=O)c2ccccc2)c2ccccc12`, the IC50 in [2] is 10 µM; in data set [8], 6.7 µM; in [5], 0.0029 µM; in data set [6] it was 0.26 µM. In [3], the inhibition result was “inactive”. Besides, the inhibition entry in data set [4] is “Active”. For the same compound, the inhibition in data set [7] worked out at 50%.

With `COC(=O)c1nn(C(=O)c2cccc(N)c2)c2ccccc12`, the inhibition entry in data set [1] was “inactive”.

Take `O=C(O)c1nn(C(=O)c2ccccc2)c2ccccc12`: the inhibition result in data set [1] was “inactive”.
